Source: paper PMC8341738 (RSC Chemical Biology, 2021)

Columns and labels:
Fra1 [1] = target: T1, Fra1 (Homo sapiens, UniProt P15407); test: Isothermal titration calorimetry, Fra1W titrated into Fra1; format: binding
T1 sequence (P15407 129-162): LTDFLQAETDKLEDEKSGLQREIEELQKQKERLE

[2] = Circular dichroism spectra, peptides in isolation; format: physicochemical; details: CD, 150 μM total peptide, 10 mM potassium phosphate, 100 mM potassium fluoride, pH 7.0
Fra1 [3] = target: T1, Fra1; test: Circular dichroism spectra, 1:1 mixture with Fra1; format: binding; details: 1:1 with Fra1, 150 μM total peptide, pH 7.0
Outline: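 Fra1 and test peptide mixed 1:1 at 75 μM each (150 μM total) in 10 mM potassium phosphate, 100 mM KF, pH 7.0. Far-UV CD in a 1 mm cell, 300–190 nm, 1 nm steps, 0.5 s per point, three scans averaged. Spectra taken at 20 °C, at 5 °C, and at 20 °C after thermal denaturation to check refolding. Reported as mean residue ellipticity; 222/208 ratio used to judge oligomerisation.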

cJun [4] = test: Circular dichroism spectra, mixture with cJun; format: binding; details: CD at 20 °C, mixed with cJun, 150 μM total peptide, pH 7.0
cJun [5] = test: CD thermal denaturation, mixture with cJun; format: binding; details: cJun–Fra1W; CD at 222 nm, 150 μM total peptide, pH 7
Outline: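 Equimolar peptide pair at 150 μM total in 10 mM potassium phosphate, 100 mM KF, pH 7. Ellipticity at 222 nm recorded from 0 to 90 °C in 1 °C steps with a 30 s pause at each step, signal averaged over 4 s. Reversible curves (≥95%) were least-squares fitted to a two-state model (modified Gibbs–Helmholtz) to give Tm.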

Fra1–cJun = test: CD dimer exchange experiments; format: binding; details: CD at 20 °C, 150 μM total, equimolar, pH 7.0
Outline: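 Dimer exchange by CD: equimolar peptide mixtures at 150 μM total peptide in 10 mM potassium phosphate, 100 mM potassium fluoride, pH 7.0. Equilibrated spectra recorded at 20 °C in a 1 mm cell, 300–190 nm in 1 nm steps, 0.5 s per wavelength, three scans averaged. Data expressed as mean residue ellipticity and superimposed across mixing orders.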

[6] = Size-exclusion chromatography, single peptides; format: physicochemical; details: Superdex Peptide 10/300 GL; 20 μM total peptide; 10 mM potassium phosphate, 100 mM potassium fluoride, pH 7.0; 0.5 mL min^−1; room temperature; monomeric
Fra1 [7] = target: T1, Fra1; test: Size-exclusion chromatography, mixture with Fra1; format: binding; details: Fra1–Fra1W mixture, 20 μM total peptide, pH 7.0; dimeric
Outline: (§1)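 Peptide mixture at 20 μM total peptide in 10 mM potassium phosphate, 100 mM KF, pH 7.0, run at room temperature on a peptide gel-filtration column at 0.5 mL min⁻¹. Elution times compared against previously characterised monomeric and heterodimeric coiled-coil reference peptides.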

cJun [8] = test: Size-exclusion chromatography, mixture with cJun; format: binding; details: cJun–Fra1W mixture, 20 μM total peptide, pH 7.0; monomeric
Outline: as §1

Fra1 [9] = target: T1, Fra1; test: Protein-fragment complementation assay; format: cell-based; details: competition selection in liquid M9 medium, ten rounds, E. coli

Substance: Ac-KAAALKQKAYALKQQIAALKKQVAALKQKIAALK-NH2 [Fra1W]
- Kd (Fra1 [1]): 917 nM
- N (stoichiometric measure of binding) (Fra1 [1]; ITC, 20 °C, pH 7.0): 1.06
- helical content [2]: 60%
- CD signal vs averaged homomeric signals (Fra1 [3]; CD at 20 °C): an increase from the averaged homomeric signals of Fra1 and Fra1W
- 222/208 nm ratio (Fra1 [3]; CD): 1.06
- α-helical content of Fra1–Fra1W complex (Fra1 [3]; CD): 75%
- α-helical content relative to Fra1 in isolation (Fra1 [3]; CD): more than three times that of the target Fra1 in isolation
- CD signal vs averaged homomeric signals (cJun [4]): superimposed with the averaged homomeric signals
- thermal denaturation profile vs average of component peptides (cJun [5]): no difference from the average of the component peptides
- dimer exchange on addition of Fra1W to Fra1–cJun (Fra1–cJun): an increase in signal was observed
- dimer exchange on addition of Fra1 to cJun–Fra1W (Fra1–cJun): the CD signal increased from the average of the component samples
- dimer exchange on addition of cJun to Fra1–Fra1W (Fra1–cJun): no exchange of binding partner had occurred
- SEC elution time (oligomeric state) [6]: approximately 20 min
- SEC elution time (oligomeric state) (Fra1 [7]): approximately 19 min
- SEC elution time (oligomeric state) (cJun [8]): approximately 20 min
- PCA selection outcome (Fra1 [9]): one clean DNA sequence in the pool after ten rounds of competition selection passaging
